From PubChem
A selection: hits, their analogues and other compounds. The true share with any hit is near 3.5%.
MrgX1 PAM = allosterically activates human MrgX1 receptor signaling; Q96LB2; MrgX1-HEK293, Fluo-4 calcium flux, FDSS; hits give high values; B-score at 10 µM; 0.63% of 310,000 active; AID 588675;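 active = plate-corrected calcium response at least 3 library SD above typical, normal starting fluorescence, not activating the receptor alone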;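 also: compound read alongside a low EC10 to EC30 dose of BAM8-22 agonist; peak minus trough fluorescence over baseline measured at the second addition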
Target sequence (Q96LB2 whole entry, looked up): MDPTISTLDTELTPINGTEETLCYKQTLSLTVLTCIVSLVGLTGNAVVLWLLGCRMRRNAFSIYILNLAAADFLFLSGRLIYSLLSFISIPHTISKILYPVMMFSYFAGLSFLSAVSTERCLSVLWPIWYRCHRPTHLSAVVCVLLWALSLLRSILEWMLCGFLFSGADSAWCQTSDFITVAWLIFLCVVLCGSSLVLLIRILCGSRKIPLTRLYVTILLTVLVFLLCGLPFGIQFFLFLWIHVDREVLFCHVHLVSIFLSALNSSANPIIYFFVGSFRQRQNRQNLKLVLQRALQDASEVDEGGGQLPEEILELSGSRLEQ
RGS4 act = RGS4 potentiation or activation; HEK293 M3R/inducible RGS4, carbachol calcium flux Fluo4; hits give low values; B-score at 10 µM; 0.92% of 310,000 active;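 active = B-score of the integrated calcium signal more than 4 SD below the library mean, with starting fluorescence not abnormally high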;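 also: negative B-score means reduced calcium response which marks RGS4 activation or potentiation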
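Material: M3R-expressing HEK293 line, RGS4 induced by doxycycline | Schedule: Overnight RGS4 induction, 30 min dye load 37 °C, 20 min compound RT | Measured by: Fluo4 fluorescence kinetic imaging of calcium | Read-out: Integrated calcium ratio converted to B score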
RGS4 inh = human RGS4 inhibition; P49798; HEK293 M3R/RGS4 inducible, Fluo-4 calcium flux; hits give high values; triggered by carbachol at its EC20; B-score at 10 µM; 0.45% of 310,000 active;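 active = B-score, a plate-corrected calcium signal, over three deviations above library mean, with baseline fluorescence within five deviations of library mean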;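 also: RGS4 expression induced by doxycycline in cells with stable M3 receptor; B-score is computed from the integrated fluorescence ratio over baseline after carbachol; higher B-score means a larger calcium signal and so more RGS4 inhibition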
Target sequence (P49798 whole entry, looked up): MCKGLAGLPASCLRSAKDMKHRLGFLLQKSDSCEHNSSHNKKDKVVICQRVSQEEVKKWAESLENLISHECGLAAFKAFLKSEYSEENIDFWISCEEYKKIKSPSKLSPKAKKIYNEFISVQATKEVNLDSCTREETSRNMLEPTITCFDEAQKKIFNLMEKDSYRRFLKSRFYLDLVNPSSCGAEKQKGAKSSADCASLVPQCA
MrgX1 antag = blocks BAM8-22 activation of human MrgX1 receptor | Q96LB2 | MRGX1-HEK293 calcium flux, Fluo-4, BAM8-22 antagonism; hits give low values | B-score at 10 µM | 1.3% of 310,000 active;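 active = calcium-response B-score plate-corrected more than 3 library SD below zero, starting fluorescence within 5 deviations, no agonist response on first addition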;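 also: peak minus trough fluorescence over baseline after final BAM8-22 challenge near maximal dose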
MrgX1 ag = activates human MrgX1 receptor signaling | MrgX1-HEK293 cells, Fluo-4 calcium fluorescence, agonist mode; hits give high values | B-score at 10 µM | 0.44% of 310,000 active;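 active = calcium response B-score plate-corrected fluorescence ratio at least 3 library SD, with starting fluorescence B-score inside 5 SD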
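Assay system: MrgX1-expressing HEK293 cells / Amount: fifteen thousand cells per well / Doses: test compound in the initial addition of three / Timing: cells plated overnight, dye loaded 0.5 h 37 °C, 0.5 h room temperature / Technique: kinetic calcium dye fluorescence, Fluo-4 NW / Control set: positive and negative controls per plate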
MrgX1 ag confirm = reconfirmed activator of human MrgX1 receptor signaling | shares compounds with MrgX1 ag | MrgX1-HEK293, Fluo-4 calcium fluorescence, FDSS | activation, % at 10 µM | 78% of 600 active;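 active = calcium signal rise, corrected for plate position, at least 3 library SD high, with starting brightness within 5 such deviations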
HEK293 Ca flux = MrgX1 antagonist counter-screen hit in parental HEK293 cells | shares compounds with MrgX1 antag | AID 624111 | 2% of 4,000 active | fluorescence ratio F(max-min)/F0 at 10 µM | Fluo-4 calcium fluorescence, FDSS;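 active = duplicate-averaged calcium fluorescence ratio at least three times the standard deviation of buffer wells, a nonspecific response in parental cells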
HEK293 Ca counter = MrgX1 allosteric activator counter-screen hit in parental HEK293 cells. shares compounds with MrgX1 antag. parental HEK293 calcium flux, Fluo-4 fluorescence ratio; hits give high values. fluorescence ratio F(max-min)/F0 at 10 µM. 0.4% of 4,000 active;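 active = calcium fluorescence ratio, averaged over duplicates, at least 3 SD of the buffer-well ratio, meaning a nonspecific response in receptor-free cells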;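 also: untransfected parental HEK293 lacking MrgX1 used as counterscreen for MrgX1 allosteric activators; fluorescence change taken during the second addition on a kinetic imager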
HEK293 Ca cntr2 = counter-screen for MrgX1 activators: effect in parental HEK293 cells | shares compounds with MrgX1 antag | 8.7% of 4,000 active | Fluo-4 calcium fluorescence (FDSS); hits give high values | AID 624115 | fluorescence ratio F(max-min)/F0 at 10 µM;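 active = calcium fluorescence ratio at least three times the spread of buffer wells, meaning a non-specific response in parental cells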
Active calls of the source: *; i = inactive; x = no result shown.

SMILES	MrgX1 PAM	RGS4 act	RGS4 inh	MrgX1 antag	MrgX1 ag	MrgX1 ag confirm	HEK293 Ca flux	HEK293 Ca counter	HEK293 Ca cntr2
CCSc1nnc(-c2cc(Br)ccc2N=Cc2c(C)[nH]n(-c3ccccc3)c2=O)c(=O)[nH]1	i	i	i	i	71*	109%*	i	i	61*
COc1ccc(OC)c(-n2c(-c3cccc(C)c3)n[nH]c2=S)c1	i	i	i	i	i	x	x	x	x
CCn1cc(CN2CCCC(C(=O)Nc3ccc(-c4cscn4)cc3)C2)c(C)n1 (stereo not drawn)	i	i	i	i	i	x	x	x	x
Cn1c(SCC(=O)c2ccc(O)cc2O)nnc1-c1ccccc1	i	i	i	i	i	x	x	x	x
O=C(c1nc2nc(-c3ccc(Cl)cc3)cc(C(F)(F)F)n2n1)N1CCOCC1	i	i	i	i	i	x	x	x	x
O=S(=O)(Nc1c(O)ccc2ccccc12)c1ccc(F)cc1	i	i	i	i	40*	81%*	i	i	i
Cc1ccc2c(C)c(C(=O)N3CCCCC3CO)oc2c1C (stereo not drawn)	i	i	i	i	i	x	x	x	x
O=C(NC(=S)NNC(=O)c1ccccc1O)c1cccs1	i	i	i	i	132*	358%*	i	i	71*
CC(=O)Nc1ccc(S(=O)(=O)/N=C2\SCCN2S(=O)(=O)c2ccc(NC(C)=O)cc2)cc1	i	i	i	i	41*	270%*	i	i	i
CS(=O)(=O)c1ccc2nc(NC(=O)C3=NN(c4ccccc4)C(=O)CC3)sc2c1	i	i	i	i	i	x	x	x	x
NC1=NC[C@@H](Cc2ccc(O)cc2)N1CCc1cccc(F)c1	i	i	i	i	31*	171%*	i	i	i
Cc1onc(-c2ccccc2)c1C(=O)NC(=S)NNC(=O)c1ccccc1O	i	i	i	i	107*	714%*	i	i	132*
COc1ccc(Cc2nc3ccc(C(=O)N(C)C(C)c4ccon4)cc3o2)cc1 (stereo not drawn)	i	i	i	i	i	x	x	x	x
COC(=O)C1=C(C)OC(N)=C(C#N)C1c1ccccc1F (stereo not drawn)	i	i	i	i	27*	170%*	i	i	64*
N#CSCC(=O)c1cccc2ccccc12	i	x	x	i	27*	230%*	i	i	i
O=C(Cc1ccc(Cl)cc1)NNC(=S)NC(=O)c1cccs1	i	i	i	i	122*	316%*	i	i	68*
Cc1c2ccccc2nc2c(F)c(NCCO)c(F)c(F)c12	i	i	i	i	30*	i	0.12*	i	i
Cc1cc(F)ccc1S(=O)(=O)N1CCCCC1CCNC(=O)C(=O)NCc1ccccn1 (stereo not drawn)	i	i	i	i	i	x	x	x	x
S=C(Nc1cccc(Cl)c1)NC1CC2CCCC(C1)N2C1CCCC1 (stereo not drawn)	i	i	i	i	i	x	x	x	x
Cc1ccc(CCNC(=O)Cc2ccc(NC3=NC4CS(=O)(=O)CC4S3)cc2)cc1 (stereo not drawn)	i	i	i	i	i	x	x	x	x
Cc1cc(=O)oc2ccc(OCC(=O)N3CCC(C)CC3)cc12	i	i	i	i	28*	215%*	i	i	i
OCCn1nc(-c2ccccc2)cc1-c1ccccc1	i	i	i	i	32*	i	i	i	i
CC(=Nc1cccc(O)c1)c1sc2ccccc2c1O	i	i	i	i	28*	144%*	i	i	i
COc1ccc(N=C2NC(=O)S/C2=C\c2ccc(N(C)C)cc2)cc1	i	-7.2*	i	i	26*	230%*	i	i	57*
CC(=O)Cc1nsc(NC(=O)c2oc(-c3ccccc3Cl)cc2C)n1	i	i	i	i	36*	112%*	i	i	i
SMILES	MrgX1 PAM	RGS4 act	RGS4 inh	MrgX1 antag	MrgX1 ag	MrgX1 ag confirm	HEK293 Ca flux	HEK293 Ca counter	HEK293 Ca cntr2
CN=C(Nc1cc(C)nn1CCC#N)c1ccccc1	i	i	i	i	i	x	x	x	x
Clc1ccc(-c2nnc(Sc3nc4ccccc4o3)c3ccccc23)cc1	i	i	i	i	i	x	x	x	x
Cc1ccc(SCC(=O)OCC(=O)NC2(C#N)CCCCC2)cc1	i	i	i	i	i	x	x	x	x
CCOc1ccc(NS(=O)(=O)c2ccc(C(=O)NCC(c3ccc(OC)cc3)N3CCCC3)cc2)cc1 (stereo not drawn)	i	i	i	i	i	x	x	x	x
COc1ccc(N(CC(=O)NCCc2cccc(C)c2)S(=O)(=O)c2c(C)noc2C)cc1	i	i	i	i	i	x	x	x	x
CCCCCn1c(=N)c(S(=O)(=O)c2ccc(Cl)cc2)cc2c(=O)n3cccc(C)c3nc21	i	i	i	i	27*	94%*	i	i	i
Cc1ccccc1OCC(=O)NNC(=S)NC(=O)c1ccco1	i	i	i	i	71*	327%*	i	i	62*
Fc1ccc2[nH]c3c(NCc4ccccc4)ncnc3c2c1	i	i	i	i	38*	251%*	i	i	54*
Cc1ccc2c(c1)C1CC(C)(O2)N(c2cccc(C(=O)N3CCN(c4ccccn4)CC3)c2)C(=O)N1 (stereo not drawn)	i	i	i	i	i	x	x	x	x
Nc1c(C(=O)c2ccccc2)sc2snc(SCC(=O)c3ccccc3)c12	i	i	i	i	32*	225%*	0.41*	i	55*
Fc1cccc(NCCc2c[nH]c3ccccc23)n1	i	i	i	i	28*	116%*	i	i	i
Cc1cc(-c2onc3ccc(Cl)cc23)ccc1O	i	i	i	i	i	x	x	x	x
CCn1cc(C2C(C(=O)Nc3ccc(Br)cn3)=C(C)NC3=C2C(=O)CCC3)c(C)n1 (stereo not drawn)	i	i	i	i	i	x	x	x	x
CCn1c(-c2ccc(N(C)C)cc2)nc2ccccc21	i	i	i	i	31*	87%*	i	i	i
COc1ccccc1N1CCN(C2CCCCC2NS(=O)(=O)c2ccc(Cl)cc2)CC1 (stereo not drawn)	i	i	i	i	48*	241%*	i	i	i
COCCCn1c(N)c(-c2nc3ccccc3n2C)c2nc3ccccc3nc21	i	i	i	i	60*	249%*	i	i	87*
O=C(CCc1nnc2ccc(NCc3ccccc3)nn12)NC1CCCCC1	i	i	i	i	i	x	x	x	x
CC(C)n1c(-c2ccc(N(C)C)cc2)nc2ccccc21	i	x	x	i	30*	162%*	i	i	i
